Source: PubChem BioAssay
The list is not random: actives were taken first. Their share in the collection is about 2.5%.
SIAE inh – human SIAE inhibitors, primary screen, biochemical, fluorescence polarization, FP-Rh probe, 1536-well HTS | Sialate O-acetylesterase (Homo sapiens), Q9HAT2 | SIAE FP-Rh probe binding | inhibition, % at 9.66 µM | hit rate 0.69% among 370,000;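 active = inhibition above a cutoff: mean of compounds within the control limits plus 3 SD of those, cut at about 17% in these data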;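 also: 0% = plate median of compound wells and 100% = probe without SIAE protein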
TCR-CD3 inh – inhibitors of human TCR-CD3 interaction, primary screen, biochemical, fluorescence, TAMRA-labeled TCR probe | T-cell receptor (TCR) | inhibition, % at 9.4 µM | hit rate 0.37% among 360,000; in the data active = inhibition above about 19%;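 also: recombinant mutant TCR 2C K166C tagged with TAMRA read by polarization; 0% = receptor in buffer alone and 100% = receptor with positive control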
HTRA1 inhibitor – HTRA1 serine protease inhibitors, primary screen, biochemical, fluorescence polarization, HTS | Q92743 | recombinant HTRA1, FP-rhodamine activity-based probe | inhibition, % at 5.96 µM | hit rate 0.5% among 340,000 | AID 504803, 2011; in the data active = inhibition above about 36%;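 also: 0% = enzyme with DMSO and 100% = wells lacking enzyme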
ABHD4 inh – ABHD4 inhibitors, primary screen, biochemical, fluorescence polarization, mouse. (Lyso)-N-acylphosphatidylethanolamine lipase (Mus musculus), Q8VD66. hit rate 0.54% among 370,000. purified mABHD4, FP-Rh probe fluorescence polarization. inhibition, % at 8.92 µM. AID 720543, 2013;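 active = inhibition exceeding the mean over every tested compound plus 3 SD, cut at about 30% in these data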;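 also: 0% = plate median of compound wells and 100% = S159A mutant with DMSO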
Target sequence (Q8VD66 whole entry, looked up): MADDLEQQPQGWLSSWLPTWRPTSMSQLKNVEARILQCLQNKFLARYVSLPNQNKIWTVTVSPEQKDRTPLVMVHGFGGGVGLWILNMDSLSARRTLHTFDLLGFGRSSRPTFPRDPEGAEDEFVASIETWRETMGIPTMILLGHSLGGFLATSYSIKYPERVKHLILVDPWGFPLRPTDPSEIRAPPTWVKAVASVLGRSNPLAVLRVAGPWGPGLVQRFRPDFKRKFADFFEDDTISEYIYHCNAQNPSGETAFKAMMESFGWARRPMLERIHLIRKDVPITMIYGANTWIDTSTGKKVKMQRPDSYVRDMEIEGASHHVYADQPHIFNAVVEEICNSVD
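Material: mouse ABHD4 enzyme, wild type; Benchmarks: S159A mutant high control, sample median low control; Buffer or medium: HEPES pH 7.0, NaCl, Pluronic buffer; Signal: fluorescence polarization; Read-out: percent inhibition of probe binding, normalized to plate controls; Timing: pre-incubation 45 min, probe exposure 60 min, at 25 °C; Dosing: 8.92 µM, single dose.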
rCAG binder – binders of r(CAG) RNA repeats, primary screen, biochemical, fluorescence; r(CAG) RNA repeat, TO-PRO-1 dye displacement fluorescence; inhibition, % at 3 µM; hit rate 1.3% among 370,000; AID 651821, 2012;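 active = inhibition above the plate cutoff, the mean of all test compounds on that plate plus 3 SD, cut at about 35% in these data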;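 also: 0% = DMSO alone and 100% = 100 µM mitoxantrone as full dye displacement; higher means more dye released from RNA so lower well fluorescence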
* = called active by the depositor; . = no result shown.

SMILES	SIAE inh	TCR-CD3 inh	HTRA1 inhibitor	ABHD4 inh	rCAG binder
Cc1onc(-c2ccccc2Cl)c1C(=O)Nc1nnc(-c2ccc(Br)cc2)s1	-5.0	1.7	-47.4	-55.7	45.9*
CCCCc1cc(=O)oc2cc(C)cc(OCC(=O)NC(Cc3ccc(Cl)cc3)C(=O)O)c12 (stereo unspecified)	-0.8	4.9	-16.0	-4.6	40.0*
OC(CNCc1ccccc1)Cn1ccc2ccccc21 (stereo unspecified)	0.1	-7.9	-0.4	12.5	-4.6
COc1ccc(C(NC(=O)c2cccnc2)c2cc(Cl)c3cccnc3c2O)cc1OC (stereo unspecified)	10.0	1.7	45.3*	7.3	4.8
COc1ccccc1NS(=O)(=O)c1ccc(O)c(C(=O)OCC(=O)Nc2ccccc2F)c1	4.7	-3.3	-4.2	-0.5	12.8
Cc1ccc(C)c(S(=O)(=O)Nc2cc(SCC(=O)O)c(O)c3ccccc23)c1	.	.	44.6*	.	.
CCCn1c(CCC(=O)O)ccc1-c1ccc(OC)cc1	-4.3	-2.9	-1.2	-4.0	7.7
Cc1cnc(C)c(Nc2nc(C(N)Cc3ccccc3)cs2)n1 (stereo unspecified)	5.5	2.8	.	6.4	10.8
CCCCN1C(=O)C(CC(=O)NCCc2ccccn2)CC(C(=O)N2CCOCC2)=C1C (stereo unspecified)	5.2	-0.4	3.7	1.9	2.0
CCCCC1=CC2=CC(=O)C(C)(OC(=O)c3cccs3)C(=O)C2=CO1 (stereo unspecified)	1.6	6.5	36.1	21.9	36.6*
CCOC(=O)N1CCN(S(=O)(=O)c2ccc(C(=O)NNc3nc4cc(C)cc(C)c4s3)cc2)CC1	.	.	49.9*	.	.
O=C(O)COc1ccc2oc3c(c2c1)CCCC3	0.8	-3.0	0.2	-1.2	8.6
Oc1ccc(/C=N/Nc2cccc(Cl)n2)c(O)c1	5.9	5.8	25.5	7.4	4.4
Cc1ccc(NC(=O)c2oc3ccccc3c2NC(=O)C2CCCO2)cc1C (stereo unspecified)	-12.8	-13.0	-50.1	-40.0	7.9
Cc1c(NC(=O)c2ccc(N(C)S(=O)(=O)c3ccccc3)cc2)c(=O)n(-c2ccccc2)n1C	3.5	-2.5	-1.2	1.9	-1.5
O=C(O)Cc1ccc(C(=O)c2ccc(Cl)cc2Cl)s1	1.1	1.8	-2.0	-6.0	1.8
COc1ccccc1NC(=S)NCc1ccccc1	10.6	-4.2	5.7	-2.0	1.2
O=c1oc2cc([N+](=O)[O-])ccc2nc1/C=C(\O)c1cccc(Br)c1	5.8	-10.8	3.2	39.4*	11.0
COc1ccc([C@H]2Oc3cc(O)cc(O)c3C(=O)C2[C@@H]2C(=O)c3c(O)cc(O)cc3O[C@@H]2c2ccc(OC)cc2)cc1 (stereo partly specified)	-42.0	-6.0	.	-88.8	58.1*
O=C(N=Nc1c(O)[nH]c2ccc([N+](=O)[O-])cc12)c1ccccc1Cl	-1.7	1.9	-4.2	6.6	1.2
N#Cc1sc2nc(-c3ccccc3)cc(-c3ccco3)c2c1N	7.8	-1.5	42.7*	15.2	33.8
O=C(Nc1ccc(S(=O)(=O)Nc2ncccn2)cc1)c1ccc(Br)o1	0.7	-3.2	7.3	6.0	-1.3
O=C(N/C(=C\c1ccccc1)C(=O)N1CCCCCC1)c1ccccc1	-4.2	-4.1	-6.8	-18.2	-5.8
COc1cc(NS(=O)(=O)c2ccc(NC(=O)/C(=C\c3ccccc3OC)NC(=O)c3ccccc3)cc2)nc(OC)n1	-13.4	8.8	-20.5	-6.0	63.1*
N/C(=N\N=C\c1ccco1)SC1CC(=O)N(c2ccccc2)C1=O (stereo unspecified)	10.5	-5.9	-0.6	4.4	5.2
SMILES	SIAE inh	TCR-CD3 inh	HTRA1 inhibitor	ABHD4 inh	rCAG binder
N#Cc1c(NC(=O)c2ccccc2Cl)n(Cc2ccccc2)c2nc3ccccc3nc12	-3.0	6.1	-25.8	9.7	89.5*
COCCCNc1nc2c(c(=O)[nH]c(=O)n2C)n1CC(O)COc1ccccc1C (stereo unspecified)	18.6*	7.2	1.9	6.7	-2.4
Oc1ccc(-c2nccc(-c3ccc(Br)cc3)n2)cc1	-24.0	-2.4	-56.3	-74.2	18.5
CCOc1ccccc1NC(=O)CNC(=O)N1CC(=O)Nc2ccccc21	6.2	-2.6	-6.4	2.3	-3.4
CCn1c(=S)sc2c(=O)[nH]c(SCC(=O)Nc3cc(OC)ccc3OC)nc21	1.3	2.6	-25.4	-7.1	75.7*
O=C(Nc1ccc(F)cc1F)NC1CCCc2ccccc21 (stereo unspecified)	-3.8	3.5	-7.9	0.9	-2.1
CCCCC(=O)NNC(=O)c1c(O)c2ccccc2[nH]c1=O	-9.3	17.7	6.9	-5.7	1.4
Cc1cc(-c2csc(NCc3ccccc3)n2)c(C)n1C	.	.	36.8*	.	.
Cc1ccc(S(=O)(=O)N2CCN(CCNC(=O)C(=O)Nc3ccc(F)cc3)CC2)cc1	-1.8	2.7	8.8	-10.5	-0.1
COc1ccc(Cl)cc1NC(=O)CSc1nnc(Cc2ccc(C)cc2)c(=O)[nH]1	-12.1	0.7	-49.1	-27.4	75.3*
CC(C)(C)NC(=O)C(c1ccc(F)cc1)N(CC1CCCO1)C(=O)c1csnn1 (stereo unspecified)	-3.0	1.8	1.5	-1.7	-0.9
Cc1nonc1CN(C)C(=O)CC1C(=O)NCCN1Cc1ccccc1C(F)(F)F (stereo unspecified)	2.3	6.5	4.0	-0.9	-4.4
CC(NC(=O)CCC(=O)Nc1ccccc1O)c1ccccc1 (stereo unspecified)	-0.1	-1.4	.	-7.6	-0.5
Oc1ccc(/C=N\Nc2cc(N3CCOCC3)nc(N3CCOCC3)n2)c(O)c1	23.0*	-6.6	5.8	12.8	11.0
O=C(Nc1ccc(C(=O)O)cc1)/C(=C\C=C\c1ccccc1)NC(=O)c1ccccc1Cl	-13.9	2.5	-8.2	-30.1	37.2*
S=c1[nH]nc(-c2ccc3ncccc3c2)n1-c1ccc2c(c1)OCCO2	13.6	0.2	0.0	6.3	2.2
Nc1nnc(CC(=O)N/N=C/c2cc([N+](=O)[O-])cc(Br)c2O)s1	5.7	33.7*	28.3	38.8*	59.0*
Cc1cc(Nc2ccc(Cl)cc2)nc(NCc2ccccc2)n1	23.5*	-0.9	-17.0	17.1	5.0
O=C(Nc1nnc(-c2cccs2)o1)c1cc(-c2ccccc2)nc2ccccc12	-9.1	-6.0	25.9	-18.6	44.1*
CC(=O)N=c1sc2ccccc2n1C	-3.7	9.2	-0.7	4.5	2.4
Cc1cc(=O)oc2c3c(ccc12)OC/C3=N/N	-7.1	22.4*	13.2	25.8	40.7*
CCc1cccc(CC)c1NC(=O)C1SC(=Nc2ccccc2C)C(c2nc3ccccc3s2)=C1N (stereo unspecified)	-96.5	9.7	-51.9	-55.4	42.1*
OCCN1CCN(CC(O)COc2ccc(C34CC5CC(CC(C5)C3)C4)cc2)CC1 (stereo unspecified)	3.5	6.6	18.9	22.6	-7.0
